Tests used:
Hepatitis C virus [1] = test: Antiviral activity against HCV genotype 2a infected in human Huh7.5-FGR-JC1-Rluc2A replicon cells assessed as inhibition of viral RNA replication at 50 uM measured after 48 hrs by luciferase reporter gene assay relative to control; type: functional, Hepacivirus hominis; conditions: Huh-7, 48 h
Procedure, shortened: (§1)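 Replicon cells (gt1b firefly luciferase; gt2a Renilla luciferase) in DMEM/10% FBS with G418, ~1 × 10^4 cells/well, dosed 12 h after seeding with 50 µM compound or DMSO (1% final) for 48 h at 37 °C. Cells were PBS-washed and luciferase read; % inhibition was taken versus DMSO-treated cells, mean±SD, n=3.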

[2] = Cytotoxicity against human Huh7.5 cells measured after 48 hrs by MTS assay; type: toxicity, cell-based, Huh-7; conditions: for CC50 at 48 h: Huh7.5 cells; for Activity: huh-7, 48 h
Procedure, shortened: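 Parental Huh7.5 cells were treated 12 h after seeding with 8-10 dilutions of compound or DMSO (1% final) for 48 h at 37 °C. Viability was read by MTS bioreduction to formazan. CC50 is the concentration halving the MTS signal, mean ± SD of three independent experiments.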

Hepatitis C virus [3] = test: Antiviral activity against HCV genotype 1b infected in human Huh7/Rep-Feo1b replicon cells assessed as inhibition of viral RNA replication at 50 uM measured after 48 hrs by luciferase reporter gene assay relative to control; type: functional, Hepacivirus hominis; conditions: Huh-7, 48 h; procedure, shortened: as §1
Hepatitis C virus [4] = test: Antiviral activity against HCV genotype 1b infected in human Huh7/Rep-Feo1b replicon cells assessed as inhibition of viral RNA replication measured after 48 hrs by luciferase reporter gene assay; type: functional, cell-based, Hepacivirus hominis; conditions: Huh-7, 48 h
Procedure, shortened: (§2)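 EC50 from concentration-response in replicon cells (gt1b firefly, gt2a Renilla luciferase reporter) maintained with G418. Compound added 12 h post-seeding (~1 × 10^4 cells/well), 48 h exposure, DMSO 1% final. Luciferase was compared with DMSO controls; the value is the mean ± SD of three independent 8-12 point quarter-log dilution series, calculated with CalcuSyn.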

[5] = Selectivity index, ratio of CC50 for human Huh7.5 cells to EC50 for HCV genotype 1b infected in human Huh7/Rep-Feo1b replicon cells; design: species or system Huh-7
Hepatitis C virus [6] = test: Antiviral activity against HCV genotype 2a infected in human Huh7.5-FGR-JC1-Rluc2A replicon cells assessed as inhibition of viral RNA replication incubated for 48 hrs by luciferase reporter gene assay; type: functional, cell-based, Hepacivirus hominis; conditions: Huh-7, 48 h; procedure, shortened: as §2
[7] = Selectivity index, ratio of CC50 for human Huh7.5 cells to EC50 for HCV genotype 2a infected in human Huh7.5-FGR-JC1-Rluc2A replicon cells; design: species or system Huh-7

EC50 (Hepatitis C virus [4]) | EC50 (Hepatitis C virus [6]) | SMILES | inhibition at 50 µM (Hepatitis C virus [1]) | CC50 at 48 h [2] | Activity [2] | inhibition at 50 µM (Hepatitis C virus [3]) | Ratio CC50/EC50 [5] | Ratio CC50/EC50 [7]
2 µM | 1.2 µM | OC1CCCC[C@H]2[C@H]1[C@@H](c1cccc(F)c1)CN2Cc1ccccc1 (mixture of isomers) | 99% | 36.9 µM | 28% | 99% | 18.4 | 30.8
14.9 µM | 14.3 µM | CCOC(=O)[C@@H]1C[C@@H]2C(=O)CCCC[C@@H]2N1C(=O)c1ccccc1 (racemic) | 95% | > 200 µM |  | 59% | >13.4 | >13.9
 | 26.3 µM | Cc1ccc(S(=O)(=O)N2[C@H](C(=O)O)C[C@@H]3/C(=N/Nc4ccccc4)CCCC[C@@H]32)cc1 (racemic) | 81% | > 200 µM |  | 25% |  | >7.6
34.4 µM | 13 µM | CCOC(=O)[C@@H]1C[C@@H]2C(=O)CCCC[C@@H]2N1S(=O)(=O)c1ccc(C(C)(C)C)cc1 (racemic) | 94% | > 200 µM |  | 49% | >5.8 | >15.4
11.7 µM | 1.6 µM | O=C1CCCC[C@@H]2[C@@H]1[C@H](c1cccc(F)c1)CN2Cc1ccccc1 (racemic) | 97% | > 50 µM | 63% | 83% | >4.2 | >31.8
7.7 µM | 4.6 µM | O=C1CCCC[C@H]2[C@H]1[C@@H](c1ccccc1)CN2Cc1ccccc1 (racemic) | 96% | 134 µM | 85% | 71% | 17.3 | 29.2
59.4 µM | 8.7 µM | CCOC(=O)[C@@H]1C[C@@H]2C(=O)CCCC[C@H]2N1S(=O)(=O)c1ccc(C)cc1 (racemic) | 91% | > 200 µM |  | 51% | 3.4 | 22.9
28.1 µM |  | Cc1ccc(S(=O)(=O)N2[C@H](C(=O)NCCc3ccccc3)C[C@@H]3C(=O)CCCC[C@@H]32)cc1 (racemic) | 48% | 153 µM |  | 66% | 5.4 | 
18.2 µM | 11.5 µM | C[C@]12C[C@@H](Cc3ccccc3)N(Cc3ccccc3)[C@H]1CCCC(=O)N2 (racemic) | 95% | > 50 µM | 60% | 87% | >2.7 | >4.3
7.1 µM | 6.1 µM | CCOC(=O)[C@H]1C[C@H]2C(=O)CCCC[C@H]2N1S(=O)(=O)c1ccc(C)cc1 (racemic) | 84% | > 200 µM | 77% | 89% | >28.2 | >32.8
11.6 µM | 8.2 µM | CCOC(=O)[C@@H]1C[C@@H]2NC(=O)CCCC[C@@H]2N1S(=O)(=O)c1ccc(C)cc1 (racemic) | 71% | 143 µM | 92% | 66% | 12.4 | 17.4
 | 27.6 µM | CCOC(=O)[C@@H]1C[C@@H]2[C@@H](O)CCCC[C@@H]2N1S(=O)(=O)c1ccc(C)cc1 (racemic) | 77% | > 200 µM |  | 22% |  | 7.3
24.1 µM | 12.4 µM | O=C1CCCC[C@H]2[C@H](N1)[C@@H](c1ccccc1)CN2Cc1ccccc1 (racemic) | 59% | > 200 µM | 98% | 80% | >8.3 | >16.1
49.1 µM | 14.2 µM | CCOC(=O)[C@@H]1C[C@]2(C)C(=O)CCCC[C@@H]2N1S(=O)(=O)c1ccc(C)cc1 (racemic) | 76% | > 200 µM |  | 50% | 4.1 | 14.1
7.5 µM | 5.6 µM | O=C1CCCC[C@@H]2[C@H](C[C@H](Cc3ccccc3)N2Cc2ccccc2)N1 (racemic) | 99% | > 50 µM | 61% | 82% | >6.6 | >8.8
9 µM | 4.47 µM | CC(C)(C)OC(=O)N1CC[C@H]2[C@H](C(=O)C1)[C@@H](c1ccccc1)CN2Cc1ccccc1 (racemic) | 99% | > 50 µM | 61% | 94% | >5.5 | >11.2
16.5 µM | 11.4 µM | O=C1CCCC[C@@H]2[C@H]1[C@@H](c1ccccc1)CN2S(=O)(=O)c1ccccc1 (racemic) | 88% | > 200 µM | 84% | 78% | 12.1 | 17.6
 | 23.8 µM | CCOC(=O)[C@@H]1C[C@@H]2C(=O)CCCC[C@@H]2N1S(=O)(=O)c1ccc(Cl)cc1 (racemic) | 60% | > 200 µM |  | 32% |  | 8.4

Second part, the molecule before the results:

SMILES | EC50 (Hepatitis C virus [4]) | EC50 (Hepatitis C virus [6]) | inhibition at 50 µM (Hepatitis C virus [1]) | CC50 at 48 h [2] | Activity [2] | inhibition at 50 µM (Hepatitis C virus [3]) | Ratio CC50/EC50 [5] | Ratio CC50/EC50 [7]
CCOC(=O)[C@H](C)N1CC[C@H]2C(=O)CCCC[C@@H]21 |  |  | 83% |  |  |  |  | 
CCOC(=O)[C@@H](C)N1CC[C@H]2C(=O)CCCC[C@@H]21 |  |  | 38% | > 100 µM | 88% | 24% |  | 
Cc1ccc(S(=O)(=O)N2[C@H](C(=O)N3CCOCC3)C[C@@H]3C(=O)CCCC[C@@H]32)cc1 (racemic) |  |  | 12% | > 200 µM |  | 19% |  | 
Cc1ccc(S(=O)(=O)N2[C@H]3CCCCC(=O)[C@@]3(C)C[C@H]2C(=O)O)cc1 (racemic) |  |  | 33% | > 200 µM |  | 41% |  | 
O=C1CCCC[C@@H]2[C@@H](N1)[C@H](c1cccc(F)c1)CN2Cc1ccccc1 (racemic) |  |  | 80% |  |  | 49% |  | 
CCOC(=O)[C@@H]1C[C@@H]2[C@@H](CCC[C@@H]2O)N1S(=O)(=O)c1ccc(C)cc1 (racemic) |  |  | 45% | > 150 µM | 93% | 38% |  | 
Cc1ccc(S(=O)(=O)N2[C@H](C(N)=O)C[C@@H]3C(=O)CCCC[C@@H]32)cc1 (racemic) |  |  | 38% | > 200 µM |  |  |  | 
O=C(O)[C@@H]1C[C@H]2[C@@H](O)CCC[C@H]2N1 (racemic) |  |  | 12% |  |  |  |  | 
COc1cccc([C@@H]2CN(Cc3ccccc3)[C@@H]3CCCCC(=O)N[C@H]32)c1 (racemic) |  |  | 54% |  |  | 59% |  | 
Cc1ccc(S(=O)(=O)N2[C@H](C(=O)O)C[C@@H]3C(=O)CCCC[C@@H]32)cc1 (racemic) |  |  | 42% | > 200 µM |  | 14% |  | 
Cl.Cl.Fc1cccc([C@@H]2CN(Cc3ccccc3)[C@@H]3CCCCCN[C@H]32)c1 (racemic) |  |  | 61% | < 50 µM | 11% | 98% |  | 
O=C1CCCC[C@@H]2[C@H]1[C@@H](c1ccccc1)CN2Cc1ccccc1 (racemic) |  |  | 4% |  |  | 38% |  | 
CCOC(=O)[C@@H]1C[C@@H]2C(=O)CCCC[C@@H]2N1S(=O)(=O)c1ccnn1C (racemic) |  |  | 17% | > 200 µM |  |  |  | 
CCOC(=O)[C@@H]1C[C@@H]2/C(=N/OCc3ccccc3)CCCC[C@@H]2N1S(=O)(=O)c1ccc(C)cc1 (racemic) |  |  | 30% | > 200 µM |  |  |  | 
CC(C)(C)OC(=O)N1CC[C@@H]2NC[C@H](c3ccccc3)[C@H]2C(=O)C1.Cl (racemic) |  |  | 47% | > 150 µM | 97% | 48% |  | 
CCNC(=O)[C@@H]1C[C@@H]2C(=O)CCCC[C@@H]2N1S(=O)(=O)c1ccc(C)cc1 (racemic) |  |  | 39% | > 200 µM |  | 15% |  | 

Reference: ChEMBL document CHEMBL3865803, “Bicyclic octahydrocyclohepta[b]pyrrol-4(1H)one derivatives as novel selective anti-hepatitis C virus agents” (Eur J Med Chem, 2016)
